These results are taken from ChEMBL document CHEMBL3351861, “New synthetic sulfone derivatives inhibit growth, adhesion and the leucine arylamidase APE2 gene expression of Candida albicans in vitro” (2015).

This experiment relates to Candida albicans. The experiment is described as follows: Reduction in APE2 gene expression in compound pre-treated Candida albicans CAI4 expressing delta-efg1 (EFG1) gene grown on human Caco2 cells monolayer at 16 ug/ml pre-treated for 2 hrs measured after 18 hrs by RT-PCR method. Type of experiment: functional, Caco-2. The gist of the method:
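Caco-2 was seeded at 1.2×10^5 cells/ml in EMEM (10% FCS, 1 mM pyruvate, no antibiotics) for 18 h at 37°C, 5% CO2. Yeast (10^4 cfu/ml) was pre-incubated 2 h in RPMI with 16 µg/ml sulfone, washed, resuspended in RPMI and inoculated onto the monolayer at 37°C. APE2 mRNA was measured by SYBR qPCR against ACT1 (2^-ΔΔCt, 90028 calibrator), in triplicate.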

`NNc1ccc(S(=O)(=O)C(Cl)(Br)Br)cc1[N+](=O)[O-]`: the “fold change (FC)” value was determined as 8.72.
